Measurements published in paper PMC12417823 (Neuro-Oncology, 2025).

Legend:
[1] = system: Per2::Luc reporter in Cry1 knockout fibroblasts; assay: Per2::Luc repression assay; format: cell-based, mice; details: Cry1 knockout cells
Summary of the method: (§1)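 Mouse fibroblasts carrying a Per2::Luc knock-in reporter (wild type, Cry1/Cry2 double, Cry1 or Cry2 knockout) grown 2 days to confluency in 384-well plates, then given test compound dilution series (final 0.7% DMSO). After 2 days, medium replaced with BrightGlo and luminescence read. Change is relative to DMSO control, n = 3–4 biological samples. IC50 from sigmoidal dose–response fit.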

CRY1/CRY2 = details: cited from earlier work
[2] = system: Per2::Luc reporter in Cry2 knockout fibroblasts; assay: Per2::Luc repression assay; format: cell-based, mice; details: Cry2 knockout cells, compared to wild type
Summary of the method: as §1

| Compound | repression of Per2::Luc reporter activity [1] | CRY isoform selectivity (CRY1/CRY2) | repression of Per2::Luc reporter activity [2] |
| --- | --- | --- | --- |
| CS(=O)(=O)N(Cc1ccco1)CC(O)Cn1c2ccccc2c2ccccc21 (stereo not drawn) [KL001] | less effective than intact cells | does not display a CRY isoform selectivity | – |
| O=C1NCCN1CC(O)Cn1c2ccc(F)cc2c2cc(F)ccc21 (stereo not drawn) [SHP656] | – | selective for CRY2 | reduced overall repression |
| O=C1NCCN1C[C@H](O)Cn1c2ccc(F)cc2c2cc(F)ccc21 [SHP1703] | – | selective for CRY2 | reduced overall repression |
